The values that follow come from ChEMBL document CHEMBL3616437, “Thiazole compounds with activity against Cryptococcus gattii and Cryptococcus neoformans in vitro” (Eur J Med Chem, 2015).

Assay [1] relates to Cryptococcus neoformans. Kind of assay: Antifungal activity against Cryptococcus neoformans ATCC 24067 assessed as reduction in cell viability at 0.9 uM after 6 to 72 hrs by MTT assay. It is filed as functional. For orientation: Tetrazolium assays rely on reduction of a dye to a coloured formazan, in cell work by metabolically active cells.
Assay [2] has as its system Cryptococcus gattii species complex. The assay can be described thus: Post-antifungal activity against Cryptococcus gattii L27/01 assessed as organism required time to achieve cell population of 10^4 cells/ml at 0.45 uM treated for 1 hr by MTT assay in presence of 0.11 uM amphotericin B. It is filed as functional, Cryptococcus bacillisporus.
Assay [3] deals with Cryptococcus neoformans. The assay can be described thus: Antifungal activity against Cryptococcus neoformans WP assessed as reduction in cell viability at 0.9 uM after 6 to 72 hrs by MTT assay. In kind it is functional.
Assay [4] relates to Cryptococcus neoformans. Kind of assay: Antifungal activity against Cryptococcus neoformans 27JF assessed as reduction in cell viability at 0.9 uM after 6 to 72 hrs by MTT assay. It is filed as functional.
The test system of assay [5] is Cryptococcus neoformans. The assay can be described thus: Antifungal activity against Cryptococcus neoformans 96806 assessed as reduction in cell viability at 0.9 uM after 6 to 72 hrs by MTT assay. In kind it is functional.
Assay [6] has as its system Cryptococcus gattii species complex. Kind of assay: Antifungal activity against Cryptococcus gattii L27/01 assessed as reduction in ergosterol content at MIC after 24 hrs by spectrophotometric analysis in presence of amphotericin B. In kind it is functional, organism-based. Conditions: Cryptococcus bacillisporus. In short, it runs like this: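 Pellet washed and weighed, then saponified in 25% ethanolic KOH at 85°C for 1 h. Extracted with water and n-heptane, read at 282 and 230 nm. Ergosterol taken from a standard curve and expressed as % of growth control.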

Assay [7] relates to Cryptococcus neoformans. Kind of assay: Antifungal activity against Cryptococcus neoformans F10 assessed as reduction in cell viability at 1.9 uM after 6 to 72 hrs by MTT assay. It is filed as functional.
Assay [8] has as its system Cryptococcus neoformans. The assay can be described thus: Antifungal activity against Cryptococcus neoformans WP assessed as reduction in cell viability at 1.9 uM after 6 to 72 hrs by MTT assay. It is filed as functional.
The test system of assay [9] is Cryptococcus neoformans. Kind of assay: Antifungal activity against Cryptococcus neoformans 27JF assessed as reduction in cell viability at 1.9 uM after 6 to 72 hrs by MTT assay. It is filed as functional.
The subject of assay [10] is Cryptococcus neoformans. The assay can be described thus: Antifungal activity against Cryptococcus neoformans CN31 assessed as reduction in cell viability at 1.9 uM after 6 to 72 hrs by MTT assay. It is filed as functional.
Assay [11] concerns Cryptococcus gattii species complex. Kind of assay: Antifungal activity against Cryptococcus gattii L27/01 assessed as reduction in cell viability at 26 uM after 6 to 72 hrs by MTT assay. In kind it is functional, Cryptococcus bacillisporus. In short, it runs like this:
(§1)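 Time-kill setup: colonies from two 48 h, 35°C SDA passages were suspended in saline to 70% transmittance at 530 nm. They were then diluted to 1-5 x10^3 cells/mL in RPMI with L-glutamine buffered to pH 7.0 with 0.165 M MOPS. Plates were incubated at 35°C for 0-72 h, then MTT (5.0 mg/mL) was added for 3 h. After isopropanol, absorbance was read at 490 nm. Drug-free controls were included, results were confirmed by SDA colony counts, and assays were run in triplicate.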

In assay [12] the test system is Cryptococcus neoformans. The assay can be described thus: Antifungal activity against Cryptococcus neoformans WP assessed as reduction in cell viability at 26 uM after 6 to 72 hrs by MTT assay. It is filed as functional. The method in brief: as §1
For assay [13], the system named is Cryptococcus neoformans. The assay can be described thus: Antifungal activity against Cryptococcus neoformans 5396 assessed as reduction in cell viability at 26 uM after 6 to 72 hrs by MTT assay. It is filed as functional. In short, it runs like this: as §1
Assay [14] concerns Cryptococcus gattii species complex. Kind of assay: Antifungal activity against Cryptococcus gattii L24/01 assessed as reduction in cell viability at 26 uM after 6 to 72 hrs by MTT assay. It is filed as functional, Cryptococcus bacillisporus. In short, it runs like this: as §1
Assay [15] has as its system Cryptococcus neoformans. Kind of assay: Antifungal activity against Cryptococcus neoformans 96806 assessed as reduction in cell viability at 26 uM after 6 to 72 hrs by MTT assay. It is filed as functional. In short, it runs like this:
as §1

The test system of assay [16] is Cryptococcus neoformans. The assay can be described thus: Antifungal activity against Cryptococcus neoformans VM-MCMMPI assessed as reduction in cell viability at 26 uM after 6 to 72 hrs by MTT assay. It is filed as functional. In short, it runs like this:
as §1

Assay [17] concerns Cryptococcus gattii species complex. The assay can be described thus: Antifungal activity against Cryptococcus gattii L28/02 assessed as reduction in cell viability at 26 uM after 6 to 72 hrs by MTT assay. In kind it is functional, Cryptococcus bacillisporus. In short, it runs like this: as §1
For assay [18] the test system is unchanged. Kind of assay: Antifungal activity against Cryptococcus gattii 23/10993 assessed as reduction in cell viability at 26 uM after 6 to 72 hrs by MTT assay. In kind it is functional, Cryptococcus bacillisporus. The method in brief:
as §1

Assay [19] relates to Cryptococcus bacillisporus. Kind of assay: Antifungal activity against Cryptococcus gattii ATCC 32608 assessed as reduction in cell viability at 26 uM after 6 to 72 hrs by MTT assay. In kind it is functional. The method in brief:
as §1

In assay [20] the test system is Cryptococcus gattii species complex. Kind of assay: Antifungal activity against Cryptococcus gattii 1913ER assessed as reduction in cell viability at 26 uM after 6 to 72 hrs by MTT assay. It is filed as functional, Cryptococcus bacillisporus. In short, it runs like this:
as §1

In assay [21] the test system is Cryptococcus neoformans. The assay can be described thus: Antifungal activity against Cryptococcus neoformans LMM820 assessed as reduction in cell viability at 26 uM after 6 to 72 hrs by MTT assay. It is filed as functional. In short, it runs like this:
as §1

The test system of assay [22] is Cryptococcus neoformans. Kind of assay: Antifungal activity against Cryptococcus neoformans 28JF assessed as reduction in cell viability at 0.12 uM after 6 to 72 hrs by MTT assay. It is filed as functional.
In assay [23] the test system is Cryptococcus gattii species complex. The assay can be described thus: Antifungal activity against Cryptococcus gattii L24/01 assessed as reduction in cell viability at 0.12 uM after 6 to 72 hrs by MTT assay. It is filed as functional, Cryptococcus bacillisporus.
The test system of assay [24] is Cryptococcus bacillisporus. Kind of assay: Antifungal activity against Cryptococcus gattii ATCC 32608 assessed as reduction in cell viability after at 0.12 uM 6 to 72 hrs by MTT assay. It is filed as functional.
For assay [25], the system named is Cryptococcus neoformans. The assay can be described thus: Antifungal activity against Cryptococcus neoformans 96806 assessed as reduction in cell viability at 0.12 uM after 6 to 72 hrs by MTT assay. It is filed as functional.
The test system of assay [26] is Cryptococcus gattii species complex. Kind of assay: Antifungal activity against Cryptococcus gattii 547/OTTI-97-PI-10 assessed as reduction in cell viability at 0.12 uM after 6 to 72 hrs by MTT assay. It is filed as functional, Cryptococcus bacillisporus.
Assay [27] relates to Cryptococcus neoformans. Kind of assay: Antifungal activity against Cryptococcus neoformans VM-MCMMPI assessed as reduction in cell viability at 0.12 uM after 6 to 72 hrs by MTT assay. In kind it is functional.
For assay [28], the system named is Cryptococcus neoformans. Kind of assay: Antifungal activity against Cryptococcus neoformans CN31 assessed as reduction in cell viability at 0.12 uM after 6 to 72 hrs by MTT assay. In kind it is functional.
Assay [29] deals with Cryptococcus neoformans. The assay can be described thus: Antifungal activity against Cryptococcus neoformans ATCC 24067 assessed as reduction in cell viability at 0.12 uM after 6 to 72 hrs by MTT assay. It is filed as functional.
Assay [30] concerns Cryptococcus neoformans. Kind of assay: Antifungal activity against Cryptococcus neoformans F10 assessed as reduction in cell viability at 0.12 uM after 6 to 72 hrs by MTT assay. It is filed as functional.
Assay [31] has as its system Cryptococcus gattii species complex. Kind of assay: Antifungal activity against Cryptococcus gattii 135L/03 assessed as reduction in cell viability at 0.12 uM after 6 to 72 hrs by MTT assay. In kind it is functional, Cryptococcus bacillisporus.

Calls of active or inactive are those of the source. No cut-off for these calls is given here.

As for `COc1ccc(-c2csc(N/N=C(\C)CCO)n2)cc1`, the Activity in the assay on Cryptococcus neoformans [1], in the assay on Cryptococcus neoformans [3], in the assay with Cryptococcus neoformans [4] and in the assay with Cryptococcus neoformans [5] was 90% in each case. Further, the Time in assay [2] amounted to 2.15 h. Also, the outcome in assay [6] was inactive.

Regarding `C(=N\Nc1nc(-c2ccccc2)cs1)/C1CCCCC1`, the Activity in the assay on Cryptococcus neoformans [7], in the assay with Cryptococcus neoformans [8], with Cryptococcus neoformans [9] and with Cryptococcus neoformans [10] was 90% in each case.

As for `OC(Cn1cncn1)(Cn1cncn1)c1ccc(F)cc1F` [FLUCONAZOLE], the Activity (in [11]; with Cryptococcus neoformans [12]; with Cryptococcus neoformans [13]; in [14]; with Cryptococcus neoformans [15]; in the assay on Cryptococcus neoformans [16]) was 80% in each case. Also, the Activity (in [17]; in [18]; in assay [19]; in assay [20]; with Cryptococcus neoformans [21]) was 80% each time.

With `C[C@@H]1[C@H](O)[C@@H](C)/C=C/C=C/C=C/C=C/C=C/C=C/C=C/[C@H](O[C@@H]2O[C@H](C)[C@@H](O)[C@H](N)[C@@H]2O)C[C@@H]2O[C@](O)(C[C@@H](O)C[C@@H](O)[C@H](O)CC[C@@H](O)C[C@@H](O)CC(=O)O[C@H]1C)C[C@H](O)[C@H]2C(=O)O` [AMPHOTERICIN B], the Activity (in the assay with Cryptococcus neoformans [22]; in assay [23]; in assay [24]; in the assay on Cryptococcus neoformans [25]; in [26]; in the assay on Cryptococcus neoformans [27]) was 90% throughout. The Activity (with Cryptococcus neoformans [28]; with Cryptococcus neoformans [29]; in the assay on Cryptococcus neoformans [30]; in [31]) was 90% throughout.
